# From ChEMBL document CHEMBL1128448, “Synthesis and antifungal activity of new azole derivatives containing an N-acylmorpholine ring” (1995)
# Assays:
# Pichia kudriavzevii = assay: In vitro evaluation of minimum inhibitory concentration against Candida krusei 70; assay type: functional; details: Pichia kudriavzevii; read-out: MIC
# In short: (§1)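 Stocks are 800 μg/mL in 50% ethanol. Each plate gets 10 μL of inoculum at 10^5 cfu/mL. Incubation at 25 °C, 48 h for yeasts and 120 h for dermatophytes and molds. Organisms are ATCC strains or clinical isolates.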
# [1] = tested on: Meyerozyma guilliermondii; assay: In vitro evaluation of minimum inhibitory concentration against Candida guilliermondii 26; assay type: functional; in short: as §1
# Trichophyton rubrum = assay: In vitro evaluation of minimum inhibitory concentration against Trichophyton rubrum 90; assay type: functional; in short: as §1
# Mus sp. [2] = assay: In vivo evaluation of % survival rate after peroral administration on 7th day at dose 2.5 mg/kg; assay type: functional; details: Mus sp., po
# Nannizzia gypsea = assay: In vitro evaluation of minimum inhibitory concentration against Microsporum gypseum 22; assay type: functional; details: Nannizzia gypsea; read-out: MIC; in short: as §1
# Candida parapsilosis = assay: In vitro evaluation of minimum inhibitory concentration against Candida parapsilosis 61; assay type: functional; in short: as §1
# Kluyveromyces marxianus = assay: In vitro evaluation of minimum inhibitory concentration against Candida pseudotropicalis 13; assay type: functional; in short: as §1
# Mus sp. [3] = assay: In vivo evaluation of % survival rate after peroral administration on 3rd day at dose 2.5 mg/kg; assay type: functional; details: Mus sp., po
# Mus sp. [4] = assay: In vivo evaluation of % survival rate after peroral administration on 9th day at dose 2.5 mg/kg; assay type: functional; details: Mus sp., po
# Candida tropicalis = assay: In vitro evaluation of minimum inhibitory concentration against Candida tropicalis 2.11; assay type: functional; details: Candida tropicalis; read-out: MIC; in short: as §1
# Aspergillus fumigatus = assay: In vitro evaluation of minimum inhibitory concentration against Aspergillus fumigatus 33; assay type: functional; details: Aspergillus fumigatus; read-out: MIC; in short: as §1
# Microsporum canis = assay: In vitro evaluation of minimum inhibitory concentration against Microsporum canis 47; assay type: functional; in short: as §1
# Candida albicans [5] = assay: In vivo evaluation of minimum inhibitory concentration against Candida albicans 60; assay type: functional
# In short: (§2)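 Broth macrodilution MIC following NCCLS M27-P, in RPMI-1640 buffered with 0.165 M MOPS. Fluconazole was dissolved in water and other drugs in DMSO. C. parapsilosis ATCC 22019 served as the reference strain in every run. MIC was the lowest concentration giving turbidity at or below the 80% inhibition standard.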
# Nakaseomyces glabratus = assay: In vitro evaluation of minimum inhibitory concentration against Torulopsis glabrata 78; assay type: functional; details: Nakaseomyces glabratus; read-out: MIC; in short: as §1
# Candida albicans [6] = assay: In vivo evaluation of minimum inhibitory concentration against Candida albicans 406; assay type: functional; in short: as §2
# Aspergillus flavus = assay: In vitro evaluation of minimum inhibitory concentration against Aspergillus flavus 19; assay type: functional; details: Aspergillus flavus; read-out: MIC; in short: as §1
# Aspergillus niger = assay: In vitro evaluation of minimum inhibitory concentration against Aspergillus niger 18; assay type: functional; details: Aspergillus niger; read-out: MIC; in short: as §1
# Trichophyton benhamiae = assay: In vitro evaluation of minimum inhibitory concentration against Trichophyton mentagrophytes 23; assay type: functional, Arthroderma benhamiae; details: Trichophyton benhamiae; read-out: MIC; in short: as §1
# Mus sp. [7] = assay: In vivo evaluation of % survival rate after peroral administration on 5th day at dose 2.5 mg/kg; assay type: functional; details: Mus sp., po
# Rhodotorula mucilaginosa = assay: In vitro evaluation of minimum inhibitory concentration against Rhodotorula rubra 16; assay type: functional; details: Rhodotorula mucilaginosa; read-out: MIC; in short: as §1
# Candida albicans [8] = assay: In vitro evaluation of minimum inhibitory concentration against Candida albicans 76; assay type: functional; in short: as §1
# Mus sp. [9] = assay: In vivo evaluation of % survival rate after peroral administration on 7th day at dose 1 mg/kg; assay type: functional; details: route oral, 1 mg/kg
# Mus sp. [10] = assay: In vivo evaluation of % survival rate after peroral administration on 3rd day at dose 1 mg/kg; assay type: functional
# Mus sp. [11] = assay: In vivo evaluation of % survival rate after peroral administration on 5th day at dose 1 mg/kg; assay type: functional
# Mus sp. [12] = assay: In vivo evaluation of % survival rate after peroral administration on 9th day at dose 1 mg/kg; assay type: functional; details: route oral, 1 mg/kg
# Candida albicans [13] = assay: […] Evaluation of minimum inhibitory concentration against Candida albicans 406; assay type: functional; in short: as §1
# Candida albicans [14] = assay: […] Evaluation of minimum inhibitory concentration against Candida albicans 60; assay type: functional; in short: as §1
# [15] = Meyerozyma guilliermondii, read-out: MIC
# [16] = Trichophyton rubrum, read-out: MIC
# [17] = Lodderomyces parapsilosis, read-out: MIC
# [18] = Kluyveromyces marxianus, read-out: MIC
# [19] = Microsporum canis, read-out: MIC
# [20] = Candida albicans, read-out: MIC
SMILES,MIC (Pichia kudriavzevii),"MIC [1, 15]",MIC (Trichophyton rubrum; [16]),survival at 2.5 mg/kg (Mus sp. [2]),MIC (Nannizzia gypsea),MIC (Candida parapsilosis; [17]),MIC (Kluyveromyces marxianus; [18]),survival at 2.5 mg/kg (Mus sp. [3]),survival at 2.5 mg/kg (Mus sp. [4]),MIC (Candida tropicalis),MIC (Aspergillus fumigatus),MIC (Microsporum canis; [19]),MIC (Candida albicans [5]; [20]),MIC (Nakaseomyces glabratus),MIC (Aspergillus flavus),MIC (Aspergillus niger),MIC (Trichophyton benhamiae),survival at 2.5 mg/kg (Mus sp. [7]),MIC (Rhodotorula mucilaginosa),MIC (Candida albicans [8]; [20]),also measured
C[C@H]1N(C(=O)c2ccc(OCC(F)(F)C(F)F)cc2)CC(=O)O[C@@]1(Cn1cncn1)c1ccc(Cl)cc1Cl (racemic),> 80 µg/mL,80 µg/mL,> 80 µg/mL,80%,80 µg/mL,20 µg/mL,10 µg/mL,90%,60%,80 µg/mL,> 80 µg/mL,> 80 µg/mL,2.5 µg/mL,> 80 µg/mL,> 80 µg/mL,> 80 µg/mL,> 80 µg/mL,90%,80 µg/mL,20 µg/mL,MIC (Candida albicans [6]; [20]): 1.25 µg/mL
C[C@H]1N(C(=O)c2ccc(C(F)(F)F)cc2)CC(=O)O[C@@]1(Cn1cncn1)c1ccc(F)cc1F (racemic),> 80 µg/mL,> 80 µg/mL,> 80 µg/mL,95%,> 80 µg/mL,> 80 µg/mL,80 µg/mL,100%,70%,> 80 µg/mL,> 80 µg/mL,> 80 µg/mL,80 µg/mL,> 80 µg/mL,> 80 µg/mL,> 80 µg/mL,> 80 µg/mL,100%,> 80 µg/mL,> 80 µg/mL,"Survival (Mus sp. [9]): 30%; survival at 1 mg/kg (Mus sp. [10]; Mus sp., po): 95%; MIC (Candida albicans [6]; [20]): 40 µg/mL; survival at 1 mg/kg (Mus sp. [11]; Mus sp., po): 85%; Survival (Mus sp. [12]): 0%"
C[C@H]1N(C(=O)c2ccc(C(F)(F)F)cc2)C[C@H](O)O[C@@]1(Cn1cncn1)c1ccc(F)cc1F (racemic),–,–,–,100%,–,–,–,100%,100%,> 80 µg/mL,–,–,–,> 80 µg/mL,–,–,–,100%,> 80 µg/mL,–,"Survival (Mus sp. [9]): 55%; Survival (Mus sp. [10]; route oral, 1 mg/kg): 85%; MIC [1]: >80 µg/mL; MIC (Trichophyton rubrum): >80 µg/mL; MIC (Candida parapsilosis): 80 µg/mL; MIC (Kluyveromyces marxianus): 10 µg/mL; MIC (Microsporum canis): 80 µg/mL; MIC (Candida albicans [5]): 10 µg/mL; MIC (Candida albicans [6]): 2.5 µg/mL; Survival (Mus sp. [11]; route oral, 1 mg/kg): 85%; Survival (Mus sp. [12]): 25%; MIC (Candida albicans [8]): >80 µg/mL"
CCC(C)n1ncn(-c2ccc(N3CCN(c4ccc(OC[C@H]5CO[C@](Cn6cncn6)(c6ccc(Cl)cc6Cl)O5)cc4)CC3)cc2)c1=O (stereo partly drawn) [ITRACONAZOLE],1.25 µg/mL,0.15 µg/mL,0.63 µg/mL,–,80 µg/mL,0.07 µg/mL,80 µg/mL,–,–,20 µg/mL,0.15 µg/mL,80 µg/mL,–,> 80 µg/mL,> 80 µg/mL,> 80 µg/mL,> 80 µg/mL,–,> 80 µg/mL,0.63 µg/mL,MIC (Candida albicans [13]): < 0.03 µg/mL; MIC (Candida albicans [14]): 0.07 µg/mL
C[C@H]1N(C(=O)c2ccc(OCC(F)(F)C(F)F)cc2)CC(=O)O[C@@]1(Cn1cncn1)c1ccc(F)cc1F (racemic),> 80 µg/mL,80 µg/mL,> 80 µg/mL,90%,> 80 µg/mL,80 µg/mL,80 µg/mL,100%,70%,> 80 µg/mL,> 80 µg/mL,> 80 µg/mL,10 µg/mL,> 80 µg/mL,> 80 µg/mL,> 80 µg/mL,> 80 µg/mL,100%,> 80 µg/mL,> 80 µg/mL,MIC (Candida albicans [6]; [20]): 10 µg/mL
